In assay [1] the target is T1, Alpha-1A adrenergic receptor (Homo sapiens, UniProt P35348).
T1 sequence (P35348 whole entry): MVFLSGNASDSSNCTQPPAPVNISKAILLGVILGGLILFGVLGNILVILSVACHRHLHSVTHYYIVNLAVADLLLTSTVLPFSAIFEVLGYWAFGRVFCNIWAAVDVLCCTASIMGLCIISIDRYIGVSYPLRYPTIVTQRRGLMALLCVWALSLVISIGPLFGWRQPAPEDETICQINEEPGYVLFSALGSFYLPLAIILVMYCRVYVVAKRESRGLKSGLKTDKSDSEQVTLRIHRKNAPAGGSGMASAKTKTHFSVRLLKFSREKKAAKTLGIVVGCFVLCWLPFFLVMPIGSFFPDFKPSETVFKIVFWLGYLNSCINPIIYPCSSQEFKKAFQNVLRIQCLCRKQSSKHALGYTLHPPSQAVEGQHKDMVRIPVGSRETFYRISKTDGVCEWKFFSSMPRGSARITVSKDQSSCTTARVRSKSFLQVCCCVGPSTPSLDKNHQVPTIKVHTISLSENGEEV
Kind of assay: Agonist potency at Alpha-1 adrenergic receptor assayed in rat-1 fibroblasts expressing human Alpha-1A. It is filed as functional. The essentials: (§1)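 Human α1a, α1b or α1d receptors expressed in Rat-1 fibroblasts (DMEM, 10% heat-inactivated FBS, 0.6 mg/mL G418). Cells were plated at 6000/well and grown 48 h at 37 °C. They were loaded 2 h at 37 °C with Calcium Green (4 μM), pluronic acid 0.2% and probenecid 2.5 mM in HEPES buffer pH 7.4, then read by FLIPR at room temperature: 10 s baseline, 50 s after compound. 11-point curves were expressed as % of the 40 μM phenylephrine response; top concentration typically 5 μM.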

Assay [2] deals with T2, Alpha-1B adrenergic receptor (Homo sapiens, UniProt P35368).
T2 sequence (P35368 whole entry): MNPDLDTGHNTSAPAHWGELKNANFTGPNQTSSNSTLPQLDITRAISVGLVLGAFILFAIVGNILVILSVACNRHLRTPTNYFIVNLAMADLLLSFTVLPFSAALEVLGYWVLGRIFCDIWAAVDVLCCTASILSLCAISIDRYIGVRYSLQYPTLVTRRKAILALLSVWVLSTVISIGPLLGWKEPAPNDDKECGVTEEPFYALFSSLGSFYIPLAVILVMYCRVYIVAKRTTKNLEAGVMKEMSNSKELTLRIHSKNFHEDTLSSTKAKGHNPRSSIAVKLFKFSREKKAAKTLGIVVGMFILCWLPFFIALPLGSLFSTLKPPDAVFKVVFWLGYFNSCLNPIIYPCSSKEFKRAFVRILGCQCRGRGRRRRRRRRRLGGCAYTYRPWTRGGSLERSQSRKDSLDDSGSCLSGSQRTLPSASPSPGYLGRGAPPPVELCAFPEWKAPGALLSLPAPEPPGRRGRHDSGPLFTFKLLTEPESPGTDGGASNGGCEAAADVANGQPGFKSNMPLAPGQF
Description: Agonist potency at alpha-1b adrenoceptors assayed in rat-1 fibroblasts expressing human Alpha-1B adrenergic receptor. Format: functional. In outline:
as §1

Assay [3] addresses T2, Alpha-1B adrenergic receptor. Description: Agonist potency at alpha-1b adrenoceptors assayed in rat-1 fibroblasts expressing human alpha-1b. Format: functional. In outline: (§2)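 Rat-1 fibroblasts expressing human α1a/α1b/α1d, grown in DMEM with 10% heat-inactivated FBS and 0.6 mg/mL G418, plated 6000 cells/well and cultured 48 h at 37 °C. Loaded 2 h at 37 °C with Calcium Green (4 μM), 0.2% pluronic acid and 2.5 mM probenecid in HEPES buffer pH 7.4. FLIPR read at room temperature: 10 s baseline, then 50 s after compound. 11-point curves as % of 40 μM phenylephrine response, top concentration typically 5 μM.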

Assay [4] has as its target T3, Alpha-1A adrenergic receptor (Homo sapiens) (UniProt P35348).
T3 sequence (whole entry): T1 sequence (P35348 whole entry)
Description: Efficacy as % of the maximal effect observed for nonselective agonist phenylephrine in rat-1 fibroblasts expressing human alpha1. Format: functional. The essentials: as §2

Assay [5] addresses T4, Alpha-1D adrenergic receptor (Homo sapiens) (UniProt P25100).
T4 sequence (whole entry): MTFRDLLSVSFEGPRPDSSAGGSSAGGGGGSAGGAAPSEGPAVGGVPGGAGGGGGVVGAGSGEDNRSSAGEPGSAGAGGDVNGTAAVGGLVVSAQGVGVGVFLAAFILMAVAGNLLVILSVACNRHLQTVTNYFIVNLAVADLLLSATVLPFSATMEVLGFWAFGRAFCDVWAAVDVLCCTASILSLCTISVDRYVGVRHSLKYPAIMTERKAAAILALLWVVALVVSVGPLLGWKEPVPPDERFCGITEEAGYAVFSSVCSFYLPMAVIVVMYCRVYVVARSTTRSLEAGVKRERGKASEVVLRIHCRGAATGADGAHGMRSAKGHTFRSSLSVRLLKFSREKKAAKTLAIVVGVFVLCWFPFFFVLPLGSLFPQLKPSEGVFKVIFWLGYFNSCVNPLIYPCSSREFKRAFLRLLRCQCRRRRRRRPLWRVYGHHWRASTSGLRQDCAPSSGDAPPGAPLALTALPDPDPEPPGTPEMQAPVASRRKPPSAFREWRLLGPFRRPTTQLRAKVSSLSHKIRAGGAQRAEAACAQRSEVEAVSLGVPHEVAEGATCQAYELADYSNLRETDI
Kind of assay: Agonist potency at Alpha-1D adrenergic receptor assayed in rat-1 fibroblasts expressing human alpha1d. It is filed as functional. In outline: as §2

In assay [6] the target is T3, Alpha-1A adrenergic receptor (Homo sapiens). Description: Agonist potency at Alpha-1 adrenergic receptor assayed in rat-1 fibroblasts expressing human Alpha-1 adrenergic receptor. It is filed as functional. In outline:
as §2

Assay [7] deals with T5, Alpha-2C adrenergic receptor (Homo sapiens) (UniProt P18825).
T5 sequence (whole entry): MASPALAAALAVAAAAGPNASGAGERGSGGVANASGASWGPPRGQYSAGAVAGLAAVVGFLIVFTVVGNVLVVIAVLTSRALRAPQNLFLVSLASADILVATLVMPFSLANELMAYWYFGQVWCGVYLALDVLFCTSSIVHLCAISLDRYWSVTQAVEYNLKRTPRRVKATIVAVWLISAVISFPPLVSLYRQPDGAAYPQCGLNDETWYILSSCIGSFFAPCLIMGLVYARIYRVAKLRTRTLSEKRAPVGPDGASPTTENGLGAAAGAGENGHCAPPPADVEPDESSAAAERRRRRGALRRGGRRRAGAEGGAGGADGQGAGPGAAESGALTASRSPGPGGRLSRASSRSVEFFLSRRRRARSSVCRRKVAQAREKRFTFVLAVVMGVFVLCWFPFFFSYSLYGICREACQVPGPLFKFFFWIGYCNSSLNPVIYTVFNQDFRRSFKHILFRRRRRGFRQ
Description: Agonist potency at Alpha-2C adrenergic receptor assayed in CHO cells expressing human Alpha-2C adrenergic receptor. It is filed as functional, cell-based.

Molecules are shown by their SMILES.

In assay [1], `CS(=O)(=O)c1ccccc1NCC1=NCCN1` had an EC50 of 56.2 nM.

As to `CS(=O)(=O)c1cc(Cl)ccc1NCC1=NCCN1`, the concentration for a half-maximal effect (EC50) in assay [2] was above 100000 nM.

`CSc1ccccc1NCC1=NCCN1`: the half-maximal effective concentration (EC50) in assay [3] was 2.19 nM.

With `CS(=O)(=O)c1c(F)cccc1NCC1=NCCN1`, the Max in assay [4] turned out to be 93%.

For the compound `C[S+]([O-])c1ccccc1NCC1=NCCN1` (stereo not drawn), a half-maximal effect in assay [1] (EC50) was put at 490 nM.

With `CCCS(=O)(=O)c1ccccc1NCC1=NCCN1`, the pEC5 in assay [5] was below 4; in assay [6], 7.16; in assay [7], 5.5.

One may read the EC50 as the concentration that produces a half-maximal response. A high value points to a less potent agent.

For the origin of these results see ChEMBL document CHEMBL1135421, “2-(Anilinomethyl)imidazolines as alpha1 adrenergic receptor agonists: the discovery of alpha1a subtype selective 2'-alkylsulfonyl-substituted analogues” (J Med Chem, 2002).
